ChEMBL document CHEMBL3817826, “H2S-Donating Doxorubicins May Overcome Cardiotoxicity and Multidrug Resistance” (J Med Chem, 2016)
Active and inactive are the calls of the source. The rule behind the calls is not given here.

Experiments:
[1] = test system: H9c2; test: Cytotoxicity in rat H9c2 cells at 5 uM incubated for 24 hrs in presence of hydroxocobalamin by LDH release-based spectrofluorimetrical analysis relative to control; type: cell-based; conditions: h9c2, 24 h
Summary of the method: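 H9c2 cardiomyocytes given 5 μM drug for 24 h with 100 μM hydroxocobalamin as H2S scavenger. LDH measured at 340 nm over 6 min in medium and lysate. Extracellular activity taken as % of total, duplicate, n = 3.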

[2] = test system: U2OS; test: Increase in doxorubicin-mediated cytotoxicity in human U2OS/DX100 cells at 5 uM incubated for 24 hrs by LDH release-based spectrofluorimetrical analysis relative to control; type: functional, cell-based
Summary of the method: (§1)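 Cells exposed 24 h to 5 μM drug in DMEM with 10% FBS at 37 °C, 5% CO2. Medium spun 12,000 × g 5 min. Cells sonicated in 82.3 mM triethanolamine phosphate-HCl pH 7.6. LDH in medium and lysate followed 6 min at 340 nm. Extracellular LDH reported as % of total dish activity, duplicate, n = 3, mean ± SD.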

[3] = test system: U2OS; test: Increase in doxorubicin accumulation in human U2OS/DX100 cells at 5 uM incubated for 24 hrs by fluorimetrical analysis; type: functional, cell-based
[4] = test system: U2OS; test: Effect on doxorubicin accumulation in human U2OS/DX580 cells at 5 uM incubated for 24 hrs by fluorimetrical analysis; type: functional, cell-based
[5] = test system: U2OS; test: Reduction of doxorubicin-mediated ROS accumulation in human U2OS/DX30 cells at 5 uM incubated for 24 hrs by DCFDA-AM probe-based fluorimetrical analysis relative to control; type: functional, cell-based
[6] = test system: U2OS; test: Increase in doxorubicin accumulation in human U2OS/DX30 cells at 5 uM incubated for 24 hrs by fluorimetrical analysis; type: functional, cell-based
[7] = test system: U2OS; test: Increase in doxorubicin-mediated cytotoxicity in human U2OS/DX30 cells at 5 uM incubated for 24 hrs by LDH release-based spectrofluorimetrical analysis relative to control; type: functional, cell-based; summary of the method: as §1
[8] = test system: H9c2; test: Cytotoxicity in rat H9c2 cells at 5 uM incubated for 24 hrs by LDH release-based spectrofluorimetrical analysis relative to control; type: cell-based; conditions: h9c2, 24 h; summary of the method: as §1
[9] = test system: H9c2; test: Reduction of doxorubicin-mediated cytotoxicity in rat H9c2 cells at 5 uM incubated for 24 hrs by LDH release-based spectrofluorimetrical analysis relative to control; type: functional, cell-based
[10] = test system: H9c2; test: Cytotoxicity in rat H9c2 cells at 5 uM coincubated with doxorubicin for 24 hrs in presence of hydroxocobalamin by LDH release-based spectrofluorimetrical analysis relative to control; type: cell-based; conditions: h9c2, 24 h
[11] = test system: U2OS; test: Reduction of doxorubicin-mediated ROS accumulation in human U2OS/DX100 cells at 5 uM incubated for 24 hrs by DCFDA-AM probe-based fluorimetrical analysis relative to control; type: functional, cell-based
[12] = test system: U2OS; test: Effect on doxorubicin-mediated cytotoxicity in human U2OS/DX580 cells at 5 uM incubated for 24 hrs LDH release-based spectrofluorimetrical analysis relative to control; type: functional, cell-based; summary of the method: as §1
[13] = test system: H9c2; test: Effect on doxorubicin accumulation in rat H9c2 cells at 5 uM incubated for 24 hrs by fluorimetrical analysis; type: functional, cell-based
[14] = test system: U2OS; test: Activity at PgP in human U2OS/[…] cells assessed as Vmax for doxorubicin measured per mg of protein incubated for 20 mins by fluorimetrical analysis (reference value: […] +/- […] nmol/min); type: cell-based
[15] = test system: U2OS; test: Reduction of doxorubicin-mediated cytotoxicity in human U2OS cells at 5 uM incubated for 24 hrs by DCFDA-AM probe-based fluorimetrical analysis relative to control; type: functional, cell-based
[16] = test system: U2OS; test: Reduction of doxorubicin-mediated ROS accumulation in human U2OS/DX580 cells at 5 uM incubated for 24 hrs by DCFDA-AM probe-based fluorimetrical analysis relative to control; type: functional, cell-based
[17] = test system: H9c2; test: Cytotoxicity in rat H9c2 cells assessed as reduction in basal ROS level at 5 uM incubated for 24 hrs by DCFDA-AM probe-based fluorimetrical analysis; type: cell-based; conditions: h9c2, 24 h
Summary of the method: (§2)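 After 24 h at 5 μM, 1×10^6 cells in 0.5 mL PBS were loaded with 5 μM DCFDA-AM for 30 min at 37 °C, spun and resuspended. Fluorescence read at ex 492/em 517 nm, expressed as nmol ROS/mg cell protein. Duplicate, n = 3, mean ± SD.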

[18] = test system: H9c2; test: Cytotoxicity in rat H9c2 cells assessed as reduction in basal ROS level at 5 uM incubated for 24 hrs in presence of hydroxocobalamin by DCFDA-AM probe-based fluorimetrical analysis; type: cell-based; conditions: h9c2, 24 h
Summary of the method: (§3)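 H9c2 cells held 24 h with 5 μM drug plus 100 μM hydroxocobalamin, then loaded with 5 μM DCFDA-AM for 30 min at 37 °C. Fluorescence read at 492/517 nm, expressed as nmol ROS/mg protein. Duplicate, n = 3.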

[19] = Drug uptake in human U2OS/DX100 cells at 5 uM incubated for 24 hrs by fluorimetrical analysis; type: ADME, cell-based
Summary of the method: (§4)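 Intracellular drug measured after 24 h exposure to 5 μM. Cell lysates read fluorimetrically at ex 475/em 553 nm with cell-free blank subtracted. Converted by calibration curve to nmol drug/mg cell protein. Duplicate, n = 3, mean ± SD.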

[20] = test system: U2OS; test: Cytotoxicity in human U2OS/DX100 cells at 5 uM incubated for 24 hrs by LDH release-based spectrofluorimetrical analysis; type: functional, cell-based; summary of the method: as §1
[21] = test system: U2OS; test: Induction of intracellular ROS accumulation in human U2OS cells at 5 uM incubated for 24 hrs by DCFDA-AM probe-based fluorimetrical analysis relative to control; type: functional, cell-based; summary of the method: as §2
[22] = test system: H9c2; test: Cytotoxicity in rat H9c2 cells […] at 5 uM incubated for 24 hrs in presence of dexrazoxane by LDH release-based spectrofluorimetrical analysis relative to control; type: cell-based; conditions: h9c2, 24 h
[23] = test system: U2OS; test: Cytotoxicity in human U2OS/DX30 cells at 5 uM incubated for 24 hrs by LDH release-based spectrofluorimetrical analysis; type: functional, cell-based; summary of the method: as §1
[24] = test system: U2OS; test: Induction of intracellular ROS accumulation in human U2OS/DX100 cells at 5 uM incubated for 24 hrs by DCFDA-AM probe-based fluorimetrical analysis relative to control; type: functional, cell-based; summary of the method: as §2
[25] = Drug uptake in human U2OS/DX30 cells at 5 uM incubated for 24 hrs by fluorimetrical analysis; type: ADME, cell-based; summary of the method: as §4
[26] = Drug uptake in human U2OS/DX580 cells at 5 uM incubated for 24 hrs by fluorimetrical analysis; type: ADME, cell-based; summary of the method: as §4
[27] = test system: H9c2; test: Cytotoxicity in rat H9c2 cells assessed as reduction in ROS level at 5 uM incubated for 24 hrs in presence of NAC by DCFDA-AM probe-based fluorimetrical analysis; type: cell-based; conditions: h9c2, 24 h
[28] = test system: H9c2; test: Drug uptake in rat H9c2 cells at 5 uM incubated for 24 hrs by fluorimetrical analysis; type: ADME, cell-based; conditions: h9c2, 24 h; summary of the method: as §4
[29] = test system: H9c2; test: Cytotoxicity in rat H9c2 cells assessed as intracellular ROS accumulation at 5 uM incubated for 24 hrs by DCFDA-AM probe-based fluorimetrical analysis relative to control; type: cell-based; conditions: h9c2, 24 h; summary of the method: as §2
[30] = test system: U2OS; test: Activity at PgP in human […] cells assessed as Vmax measured per mg of protein incubated for 20 mins by fluorimetrical analysis; type: cell-based
Summary of the method: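 U-2OS/DX580 cells exposed 20 min to 0-50 μM drug, washed, intracellular doxorubicin read fluorimetrically; parallel dishes left a further 10 min at 37 °C before reading. Efflux rate (difference, nmol extruded/min/mg cell protein) plotted against initial concentration; Vmax and Km fitted. Means ± SD, n = 3.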

[31] = test system: U2OS; test: Induction of intracellular ROS accumulation in human U2OS/DX30 cells at 5 uM incubated for 24 hrs by DCFDA-AM probe-based fluorimetrical analysis relative to control; type: functional, cell-based; summary of the method: as §2
[32] = test system: U2OS; test: Induction of intracellular ROS accumulation in human U2OS/DX580 cells at 5 uM incubated for 24 hrs by DCFDA-AM probe-based fluorimetrical analysis relative to control; type: functional, cell-based; summary of the method: as §2
[33] = biological target: DNA topoisomerase 2-alpha (Homo sapiens) (UniProt P11388); test: Inhibition of human topoisomerase 2-mediated DNA cleavage at 5 uM using supercoiled pHOT1 plasmid as substrate by agarose gel electrophoresis
[34] = test system: H9c2; test: Cytotoxicity in rat H9c2 cells assessed as intracellular ROS accumulation at 5 uM incubated for 24 hrs in presence of hydroxocobalamin by DCFDA-AM probe-based fluorimetrical analysis relative to control; type: cell-based; conditions: h9c2, 24 h; summary of the method: as §3
[35] = test system: U2OS; test: Cytotoxicity in human U2OS/DX580 cells at 5 uM incubated for 24 hrs by LDH release-based spectrofluorimetrical analysis; type: functional, cell-based; summary of the method: as §1
[36] = test system: H9c2; test: Cytotoxicity in rat H9c2 cells at 5 uM incubated for 24 hrs in presence of NAC by LDH release-based spectrofluorimetrical analysis relative to control; type: cell-based; conditions: h9c2, 24 h

Sequence of DNA topoisomerase 2-alpha (Homo sapiens) (P11388 whole entry): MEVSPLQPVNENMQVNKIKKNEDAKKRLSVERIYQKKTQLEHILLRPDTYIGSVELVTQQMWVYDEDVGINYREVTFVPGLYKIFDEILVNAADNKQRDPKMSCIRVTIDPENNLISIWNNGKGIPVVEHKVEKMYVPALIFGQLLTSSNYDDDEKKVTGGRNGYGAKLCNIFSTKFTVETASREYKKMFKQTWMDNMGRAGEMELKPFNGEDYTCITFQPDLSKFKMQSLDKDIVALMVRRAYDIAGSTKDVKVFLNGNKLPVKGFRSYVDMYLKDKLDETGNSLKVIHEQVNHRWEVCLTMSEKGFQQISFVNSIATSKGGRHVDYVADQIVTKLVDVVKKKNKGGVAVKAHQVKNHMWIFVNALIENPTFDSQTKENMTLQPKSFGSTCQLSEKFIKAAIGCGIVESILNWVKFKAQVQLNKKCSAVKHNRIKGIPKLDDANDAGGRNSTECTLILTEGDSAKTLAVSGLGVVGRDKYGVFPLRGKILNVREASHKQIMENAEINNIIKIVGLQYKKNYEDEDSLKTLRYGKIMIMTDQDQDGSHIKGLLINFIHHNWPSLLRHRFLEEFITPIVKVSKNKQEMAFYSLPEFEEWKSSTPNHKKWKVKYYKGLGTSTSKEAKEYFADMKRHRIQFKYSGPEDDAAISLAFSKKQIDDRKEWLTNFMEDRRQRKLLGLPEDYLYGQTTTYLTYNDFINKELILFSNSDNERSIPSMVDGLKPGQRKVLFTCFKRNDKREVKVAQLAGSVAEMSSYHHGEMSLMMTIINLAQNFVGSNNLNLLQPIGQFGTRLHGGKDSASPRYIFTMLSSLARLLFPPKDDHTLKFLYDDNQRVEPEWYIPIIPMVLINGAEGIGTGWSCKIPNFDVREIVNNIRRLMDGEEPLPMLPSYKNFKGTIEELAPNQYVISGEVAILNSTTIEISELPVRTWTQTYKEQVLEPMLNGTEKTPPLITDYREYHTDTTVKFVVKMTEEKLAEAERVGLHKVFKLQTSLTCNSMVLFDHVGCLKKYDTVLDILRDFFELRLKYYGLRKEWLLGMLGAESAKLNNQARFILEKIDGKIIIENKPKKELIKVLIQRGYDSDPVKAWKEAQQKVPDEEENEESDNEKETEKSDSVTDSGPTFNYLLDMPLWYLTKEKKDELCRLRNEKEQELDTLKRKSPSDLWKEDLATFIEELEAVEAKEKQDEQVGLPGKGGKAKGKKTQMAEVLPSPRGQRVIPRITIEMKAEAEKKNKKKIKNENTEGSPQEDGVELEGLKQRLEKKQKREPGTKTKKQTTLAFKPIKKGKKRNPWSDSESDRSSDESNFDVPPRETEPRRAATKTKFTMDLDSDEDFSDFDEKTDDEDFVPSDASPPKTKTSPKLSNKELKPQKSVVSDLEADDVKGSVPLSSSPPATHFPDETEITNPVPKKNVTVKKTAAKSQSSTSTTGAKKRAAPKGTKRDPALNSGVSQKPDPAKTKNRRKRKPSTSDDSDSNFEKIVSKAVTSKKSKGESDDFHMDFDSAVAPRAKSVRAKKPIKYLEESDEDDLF

In the case of `O=C(O)c1ccc(-c2ssc(=S)c2-c2ccccc2)cc1`, the Activity [1] is reported as “Toxic”, the Activity [2] is reported as “Active” and the Activity [3] is reported as “Active”. For the same compound, the Activity [4] was “inactive”, the Activity [5] was “Active” and the Activity [6] was “Active”. For the same compound, the Activity [7] was “Active”, the Activity [8] was “Non-toxic” and the Activity [9] was “Active”. The Activity [10] was “Toxic”, the Activity [11] was “Active” and the Activity [12] was “inactive”. For the same compound, the Activity [13] was “inactive”, the Vmax [14] was 16 nmol/min/mg and the Activity [15] was “Active”. For the same compound, the Activity [16] was “Active”, the Activity [17] was “Non-toxic” and the Activity [18] was “Toxic”.

With `COc1cccc2c1C(=O)c1c(O)c3c(c(O)c1C2=O)C[C@@](O)(C(=O)CO)C[C@@H]3O[C@H]1C[C@H](N)[C@H](O)[C@H](C)O1.Cl` [DOXORUBICIN HYDROCHLORIDE] the Drug uptake [19] was “Not Active”, the Activity [20] was “inactive” and the Activity [21] was “Active”. For the same compound, the Activity [22] was “Toxic”, the Activity [23] was “inactive” and the Activity [24] was “inactive”. The Drug uptake [25] was “Not Active”, the Drug uptake [26] was “Not Active” and the Activity [8] was “Toxic”. The Activity [27] was “Non-toxic”, the Drug uptake [28] was “Active” and the Activity [29] was “Toxic”. The Vmax [30] was 24.1 nmol/min/mg, the Activity [31] was “inactive” and the Activity [32] was “inactive”. For the same compound, the inhibition [33] was “inactive”, the Activity [34] was “Toxic” and the Activity [35] was “inactive”. The Activity [36] was “Non-toxic”.
